# Calls of active or inactive are those of the source. No cut-off for these calls is given here.
# Legend:
# Hepatocyte [1] = assay: Inhibition of glucose production in cAMP and Dex pre-treated C57BLKS rat Primary hepatocytes incubated for 3 hrs by glucose assay kit method; type: functional, cell-based
# Procedure, shortened: (§1)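 Rat primary hepatocytes cultured overnight in DMEM/10% FBS, then pretreated with compounds for 3 h in fresh medium. Switched to glucose-free DMEM with 2 mM sodium pyruvate, 20 mM sodium lactate and compound for 3 h. Medium glucose measured with a kit and normalized to BCA protein. Pathological arm adds 1 µM dexamethasone plus 200 µM cAMP for 3 h. Means ± SEM, n=4.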
# Hepatocyte [2] = assay: Inhibition of lipid accumulation in C57BLKS rat Primary hepatocytes assessed as reduction in insulin and glucose-induced TC level incubated for 24 hrs; type: functional, cell-based
# Procedure, shortened: (§2)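 After overnight culture in DMEM, rat primary hepatocytes pretreated with compounds, then held in 25 mM glucose plus 500 nM insulin for 24 h to induce lipid accumulation. Triglyceride and total cholesterol measured with assay kits and normalized to BCA protein. Means ± SEM of four independent experiments.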
# Hepatocyte [3] = assay: Inhibition of lipid accumulation in C57BLKS rat Primary hepatocytes assessed as reduction in insulin and glucose-induced TG level at 100 uM incubated for 24 hrs; type: functional, cell-based; procedure, shortened: as §2
# [4] = Cytotoxicity against C57BLKS rat Primary hepatocytes assessed as cell viability incubated for 6 hrs by SRB assay; type: cell-based, Hepatocyte; conditions: read-out: Activity
# Procedure, shortened: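 Rat primary hepatocytes under physiological conditions exposed to compounds for 6 h. Viability read by sulforhodamine B staining. Means ± SEM of four independent experiments.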
# [5] = target: T1, Fructose-1,6-bisphosphatase 1 (Homo sapiens, UniProt P09467); assay: Inhibition of human FBPase expressed in Escherichia coli BL21 (DE3) using FBP as substrate incubated for 5 mins by malachite green dye based spectrophotometry
# T1 sequence (P09467 whole entry): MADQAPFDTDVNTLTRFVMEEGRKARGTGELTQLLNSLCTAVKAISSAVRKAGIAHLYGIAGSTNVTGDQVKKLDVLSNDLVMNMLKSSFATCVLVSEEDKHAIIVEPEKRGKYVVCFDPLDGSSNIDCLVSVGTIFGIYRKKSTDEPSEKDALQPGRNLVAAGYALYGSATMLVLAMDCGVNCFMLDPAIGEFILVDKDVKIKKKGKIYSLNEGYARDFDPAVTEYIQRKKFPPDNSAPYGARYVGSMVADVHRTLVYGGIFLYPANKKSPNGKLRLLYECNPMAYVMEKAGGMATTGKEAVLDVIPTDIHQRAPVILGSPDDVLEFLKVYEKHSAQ
# Hepatocyte [6] = assay: Inhibition of lipid accumulation in C57BLKS rat Primary hepatocytes assessed as reduction in insulin and glucose-induced TG level at 25 uM incubated for 24 hrs; type: functional, cell-based; procedure, shortened: as §2
# Hepatocyte [7] = assay: Inhibition of glucose production in cAMP and Dex pre-treated C57BLKS rat Primary hepatocytes at 1 uM incubated for 3 hrs by glucose assay kit method; type: functional, cell-based; procedure, shortened: as §1
# Hepatocyte [8] = assay: Cytotoxicity against C57BLKS rat Primary hepatocytes assessed as cell viability by measuring cellular protein level at 10 to 400 uM by bicinchoninic acid method; type: cell-based
# Procedure, shortened: (§3)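 Primary hepatocytes isolated from rat, cultured overnight in DMEM with 10% FBS, then exposed to compounds. Cellular protein per group measured by bicinchoninic acid (BCA) method as a viability control. The same protein values serve to normalize glucose, TG and TC contents. Pathological stimulation where applicable: 1 µM dexamethasone plus 200 µM cAMP, or 25 mM glucose plus 500 nM insulin for 24 h. Means ± SEM, four independent experiments.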
# Hepatocyte [9] = assay: Inhibition of lipid accumulation in C57BLKS rat Primary hepatocytes assessed as reduction in insulin and glucose-induced TC level at 25 uM incubated for 24 hrs; type: functional, cell-based; procedure, shortened: as §2
# Hepatocyte [10] = assay: Inhibition of glucose production in C57BLKS rat Primary hepatocytes incubated for 3 hrs by glucose assay kit method; type: functional, cell-based; procedure, shortened: as §1
# Hepatocyte [11] = assay: Cytotoxicity against C57BLKS rat Primary hepatocytes assessed as cell viability by measuring cellular protein level at 10 to 100 uM in presence of insulin and glucose by bicinchoninic acid method; type: cell-based; procedure, shortened: as §3
# Hepatocyte [12] = assay: Cytotoxicity against C57BLKS rat Primary hepatocytes assessed as cell viability by measuring cellular protein level at 1 to 100 uM in presence of cAMP and Dex by bicinchoninic acid method; type: cell-based; procedure, shortened: as §3
# Hepatocyte [13] = assay: Inhibition of glucose production in C57BLKS rat Primary hepatocytes at 400 uM incubated for 3 hrs by glucose assay kit method relative to control; type: functional; procedure, shortened: as §1
# [14] = target: T2, Fructose-1,6-bisphosphatase 1 (Homo sapiens) (UniProt P09467); assay: Inhibition of human FBPase expressed in Escherichia coli BL21 (DE3) at 500 uM using FBP as substrate incubated for 5 mins by malachite green dye based spectrophotometry relative to control
# T2 sequence (whole entry): T1 sequence (P09467 whole entry)
smiles,measurement,setting,value
CCOC(=O)C(C)(C)Oc1ccc(Cl)c(/C=C/[N+](=O)[O-])c1,inhibition,Hepatocyte [1],Dose-dependent effect
same,inhibition,Hepatocyte [2],Dose-dependent effect
same,inhibition,Hepatocyte [3],inactive
same,viability at 6 h,[4],> 80%
same,IC50,[5],2.9 µM
same,inhibition,Hepatocyte [6],Active
same,inhibition,Hepatocyte [7],Active
same,Activity,Hepatocyte [8],Non-Toxic
same,inhibition,Hepatocyte [9],Active
same,inhibition,Hepatocyte [10],Dose-dependent effect
same,Activity,Hepatocyte [11],Non-Toxic
same,Activity,Hepatocyte [12],Non-Toxic
same,inhibition at 400 µM,Hepatocyte [13],90%
CCOC(=O)C(C)(C)Oc1cccc(/C=C/[N+](=O)[O-])c1,IC50,[5],1 µM
CCOC(=O)C(C)(C)Oc1cc(/C=C/[N+](=O)[O-])ccc1OC(F)F,IC50,[5],1.6 µM
CCOC(=O)C(C)(C)Oc1ccc(/C=C/[N+](=O)[O-])cc1,IC50,[5],3.1 µM
O=[N+]([O-])/C=C/c1ccccc1 [(2-NITROVINYL)BENZENE],IC50,[5],3.5 µM
S=C=NCc1ccccc1,inhibition,[14],4.1%
CC(=O)C=O,inhibition,[14],19%
C=C(CC)C(=O)c1ccc(OCC(=O)O)c(Cl)c1Cl,inhibition,[14],56%
CCOC(=O)C(C)(C)Oc1cc(/C=C/[N+](=O)[O-])ccc1Cl,IC50,[5],0.83 µM
O=C1C=CCC1,inhibition,[14],29%
COC(=O)/C=C/C(=O)OC,inhibition,[14],22%
Nc1ncnc2c1ncn2[C@@H]1O[C@H](COP(=O)(O)O)[C@@H](O)[C@H]1O [ADENOSINE PHOSPHATE],IC50,[5],2.3 µM
CCOC(=O)C(C)(C)Oc1ccc(F)cc1/C=C/[N+](=O)[O-],IC50,[5],7 µM
CCCCCCCC/C=C(\CCCCCCCC(=O)O)[N+](=O)[O-] [NITROLEIC ACID],IC50,[5],58 µM
CCOC(=O)C(C)(C)Oc1ccc(/C=C/[N+](=O)[O-])cc1Cl,IC50,[5],1.6 µM
O=C/C=C/c1ccccc1,inhibition,[14],15%
c1ccc(C2CO2)cc1 (configuration not stated),inhibition,[14],31%
CCOC(=O)C(C)(C)Oc1ccc(Br)c(/C=C/[N+](=O)[O-])c1,IC50,[5],0.79 µM
C=CC(=O)Nc1ccccc1,inhibition,[14],17%
CCOC(=O)C(C)(C)Oc1ccc(Cl)cc1/C=C/[N+](=O)[O-],inhibition,Hepatocyte [1],Dose-dependent effect
same,inhibition,Hepatocyte [2],Dose-dependent effect
same,inhibition,Hepatocyte [3],inactive
same,viability at 6 h,[4],> 80%
same,IC50,[5],8.2 µM
same,inhibition,Hepatocyte [6],Active
same,inhibition,Hepatocyte [7],Active
same,Activity,Hepatocyte [8],Non-Toxic
same,inhibition,Hepatocyte [9],Active
same,inhibition,Hepatocyte [10],Dose-dependent effect
same,Activity,Hepatocyte [11],Non-Toxic
same,Activity,Hepatocyte [12],Non-Toxic
same,inhibition at 400 µM,Hepatocyte [13],90%
O=C(O)/C=C/C(=O)O,inhibition,[14],9.5%
CCOC(=O)C(C)(C)Oc1ccccc1/C=C/[N+](=O)[O-],IC50,[5],2.7 µM
CCOC(=O)C(C)(C)Oc1ccc(/C=C/[N+](=O)[O-])c(Cl)c1,IC50,[5],1.8 µM

# From ChEMBL document CHEMBL4311987, “Discovery of novel allosteric site and covalent inhibitors of FBPase with potent hypoglycemic effects” (Eur J Med Chem, 2019)
